Test results as given in ChEMBL document CHEMBL1132942, “Quinolones: novel probes in antifilarial chemotheraphy” (2000).

Assays:
[1] = Tested in vivo for sterilization of female worms; assay type: functional, Acanthocheilonema viteae; design: concentration or dose not given beside the values
Acanthocheilonema viteae [2] = assay: (§1) Tested in vivo for Acanthocheilonema viteae at 200 mg/kg X 5 days(perorally); assay type: functional; conditions: route oral
Method in brief: (§2)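 A. viteae transmitted to male M. coucha (6 weeks old) via vector tick Ornithodorus moubata. Test agents given orally at 200 mg/kg daily for five consecutive days. Micro- and macrofilaricidal activity assessed per earlier-described methods.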

Acanthocheilonema viteae [3] = assay: as §1; assay type: functional; conditions: route oral; method in brief: as §2; remark: listed apart in the source

Compound: CCCCCCCCNC(=O)c1cnc2c(F)cccc2c1O
- Reduction [1]: 25%
- Reduction (Acanthocheilonema viteae [2]): 47%
- Reduction (Acanthocheilonema viteae [3]): 37%

Compound: O=C(NC1CCCCC1)c1cnc2ccc(F)cc2c1O
- Reduction [1]: 36%
- Reduction (Acanthocheilonema viteae [2]): 31%
- Reduction (Acanthocheilonema viteae [3]): 50%

Compound: CCN(CC)CCCC(C)NC(=O)c1cnc2cc(Cl)c(F)cc2c1O (stereo unspecified)
- Reduction [1]: 0%
- Reduction (Acanthocheilonema viteae [2]): 0%
- Reduction (Acanthocheilonema viteae [3]): 60%

Compound: O=C(NC1CCCCC1)c1cnc2ccccc2c1O
- Reduction (Acanthocheilonema viteae [2]): 100%
- Reduction (Acanthocheilonema viteae [3]): 90%

Compound: O=C(NC1CCCCC1)c1cnc2ccc([N+](=O)[O-])cc2c1O
- Reduction [1]: 0%
- Reduction (Acanthocheilonema viteae [2]): 0%
- Reduction (Acanthocheilonema viteae [3]): 54%

Compound: CCCCCCCCNC(=O)c1cnc2c(C)cccc2c1O
- Reduction [1]: 0%
- Reduction (Acanthocheilonema viteae [2]): 0%
- Reduction (Acanthocheilonema viteae [3]): 17%

Compound: CCCCCCCCNC(=O)c1cnc2ccccc2c1O
- Reduction [1]: 0%
- Reduction (Acanthocheilonema viteae [2]): 0%
- Reduction (Acanthocheilonema viteae [3]): 25%

Compound: CCCCCCCCNC(=O)c1cnc2ccc(Cl)cc2c1O
- Reduction [1]: 0%
- Reduction (Acanthocheilonema viteae [2]): 50%
- Reduction (Acanthocheilonema viteae [3]): 30%

Compound: CCN(CC)CCCC(C)NC(=O)c1cnc2ccc([N+](=O)[O-])cc2c1O (stereo unspecified)
- Reduction [1]: 0%
- Reduction (Acanthocheilonema viteae [2]): 0%
- Reduction (Acanthocheilonema viteae [3]): 54%

Compound: O=C(NC1CCCCC1)c1cnc2cc([N+](=O)[O-])ccc2c1O
- Reduction [1]: 0%
- Reduction (Acanthocheilonema viteae [2]): 80%
- Reduction (Acanthocheilonema viteae [3]): 24%

Compound: CCCCCCCCNC(=O)c1cnc2ccc(F)cc2c1O
- Reduction [1]: 0%
- Reduction (Acanthocheilonema viteae [2]): 0%
- Reduction (Acanthocheilonema viteae [3]): 48%

Compound: CCCCCCCCNC(=O)c1cnc2ccc([N+](=O)[O-])cc2c1O
- Reduction [1]: 100%
- Reduction (Acanthocheilonema viteae [2]): 38%
- Reduction (Acanthocheilonema viteae [3]): 40%

Compound: Cc1cccc2c(O)c(C(=O)NC3CCCCC3)cnc12
- Reduction [1]: 0%
- Reduction (Acanthocheilonema viteae [2]): 0%
- Reduction (Acanthocheilonema viteae [3]): 54%

Compound: CCN(CC)C(=O)N1CCN(C)CC1.O=C(O)CC(O)(CC(=O)O)C(=O)O [DIETHYLCARBAMAZINE CITRATE]
- Reduction [1]: 0%
- Reduction (Acanthocheilonema viteae [2]): 0%
- Reduction (Acanthocheilonema viteae [3]): 90%
